pIC50: −log10 of the molar value. Calls of active or inactive are those of the source. The rule behind the calls is not given here. Where a SMILES comes first, the peptide text is derived from it.
Experiments:
WM266 [1] = experiment: (§1) Antiadhesive activity in alphavbeta3 integrin overexpressing human WM266 cells assessed as inhibition of cell adhesion onto fibronectin at 50 uM preincubated for 30 mins followed by cell seeding on fibronectin by RTCA relative to control; type: functional
In short: (§2)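 WM266 cells (4 × 10^4, RPMI/10% FBS) preincubated 30 min at 4 °C with peptide (50 μM) in adhesion buffer, then seeded on wells coated overnight at 4 °C with 10 μg/mL matrix and blocked with 1.5% BSA. Impedance cell index read every minute over 0–24 h. Adhesion rate taken as slope between two time points, expressed as % of untreated control.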

WM266 [2] = experiment: Antiinvasive activity in alphavbeta3 integrin overexpressing human WM266 cells at 50 uM after 18 hrs by Transwell assay relative to control; type: functional, cell-based
In short: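 Transwell inserts (8 μm) coated with ECL Cell Attachment. EDTA-detached WM266 cells (1 × 10^5, serum-free RPMI) with peptide (50 μM) in the upper chamber, 10% FBS RPMI below. Incubated 18 h at 37 °C. Invaded cells formalin-fixed, crystal violet stained and counted in four fields per chamber. Duplicate chambers.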

HeLa = experiment: Antiadhesive activity in alphavbeta5 integrin overexpressing human HeLa cells assessed as inhibition of cell binding to anti-alphaVbeta5 antibody at 50 uM by RTCA cell index slope-based assay
WM266 [3] = experiment: (§3) Antiadhesive activity in alphavbeta3 integrin overexpressing human WM266 cells assessed as inhibition of cell binding to anti-alphaVbeta3 antibody at 50 uM after 1 hr by crystal violet staining-based assay relative to control; type: functional
In short: (§4)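 Plates coated with anti-αvβ3 antibody LM609 (10 μg/mL). WM266 cells (1.5 × 10^4/well) incubated with peptide (50 μM) for 1 h. Nonadherent cells washed off, adherent cells measured by crystal violet optical density as % of untreated control. At least three independent experiments in duplicate.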

WM266 [4] = experiment: (§5) Antiadhesive activity in alphavbeta3 integrin overexpressing human WM266 cells assessed as inhibition of cell adhesion onto vitronectin at 50 uM preincubated for 30 mins followed by cell seeding on vitronectin by RTCA relative to control; type: functional; in short: as §2
[5] = (§6) Antiadhesive activity in alphavbeta3 integrin overexpressing human WM266 cells assessed as inhibition of cell adhesion onto fibronectin preincubated for 30 mins followed by cell seeding on fibronectin measured after 1 hr by crystal violet staining-based assay; type: functional
In short: (§7)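 Dose–response adhesion: WM266 cells preincubated with increasing peptide concentrations, then seeded on plates precoated with vitronectin or fibronectin (10 μg/mL). Adherent cells quantified after 1 h by crystal violet staining as % of untreated control. IC50 derived from this curve; means ± SE of three independent experiments in triplicate.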

[6] = (§8) Antiadhesive activity in alphavbeta3 integrin overexpressing human WM266 cells assessed as inhibition of cell adhesion onto vitronectin preincubated for 30 mins followed by cell seeding on vitronectin measured after 1 hr by crystal violet staining-based assay; type: functional; in short: as §7
[7] = Antimigratory activity in alphavbeta3 integrin overexpressing human WM266 cells at 50 uM after 48 hrs by wound healing assay relative to control; type: functional
In short: (§9)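 Confluent WM266 monolayers scratched with a pipette tip, washed with PBS, then given medium containing peptide (50 μM). Phase-contrast images taken at 0, 24 and 48 h. Wound width expressed as % of the 0 h value. Three experiments in triplicate.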

[8] = In vivo tumor uptake in CD1 nu/nu athymic mouse xenografted with alphavbeta3 integrin overexpressing human WM266 cells using NIR750 labeled compound at 1 nmol, iv after 3 to 24 hrs by fluorescence molecular tomography; type: ADME, organism-based, Neoplasm
In short: (§10)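 Peptides conjugated to VivoTag-S 750 NHS ester. 10 × 10^6 WM266 cells implanted in the right flank of CD1 nu/nu mice, fed alfalfa-free chow. At about 0.5 cm3 tumour volume, 1 nmol conjugate given i.v. (3 mice/group) under isoflurane. Whole-body FMT imaging at 3, 5 and 24 h, reported as tumour ROI counts/energy. Tumours excised at 24 h for ex vivo FMT.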

[9] = as §3; type: functional; settings: WM266, 1 h; in short: as §4
Serum [10] = experiment: Metabolic stability in human serum at 1 mg/ml after 3 to 24 hrs by RP-HPLC method; type: ADME, cell-free
In short: (§11)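 Peptide solution (1 mg/mL, 160 μL) mixed with 400 μL human serum at 37 °C. Aliquots taken at 1, 2, 4, 8, 24 and 48 h were quenched with 15% TFA and centrifuged. Supernatants analysed by LC–MS, following loss of the intact-peptide peak.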

[11] = Antimigratory activity in alphavbeta3 integrin overexpressing human WM266 cells at 50 uM after 24 hrs by wound healing assay relative to control; type: functional; in short: as §9
[12] = as §1; type: functional; in short: as §2
[13] = Ex vivo tumor uptake in CD1 nu/nu athymic mouse xenografted with alphavbeta3 integrin overexpressing human WM266 cells using NIR750 labeled compound at 1 nmol, iv after 24 hrs by fluorescence molecular tomography; type: ADME, organism-based, Neoplasm; in short: as §10
Serum [14] = experiment: Metabolic stability in human serum at 1 mg/ml after 48 hrs by RP-HPLC method; type: ADME, cell-free; in short: as §11
WM266 [15] = experiment: as §6; type: functional; in short: as §7
WM266 [16] = experiment: as §8; type: functional; in short: as §7
[17] = molecular target: Integrin alpha-V/beta-3 (Homo sapiens) (UniProt P05106+P06756); experiment: Competitive binding affinity to alphavbeta3 integrin in human WM266 cells using NIR750-labeled compound at 1 nmole after 1 hr in presence of excess of unlabeled compound by DAPI staining-based confocal microscopic method; type: cell-based
In short: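 WM266 cells on coverslips incubated with 1 nmol NIR750-labelled peptide in DPBS/5% FBS for 1 h at 4 °C. For competition, cells were first preincubated 1 h at 4 °C with 1000-fold excess unlabelled parent. Cells fixed, DAPI-stained and immunostained for αvβ3, then imaged by confocal microscopy. Colocalization scored by Manders' coefficients.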

WM266 [18] = experiment: Antiadhesive activity in alphavbeta3 integrin overexpressing human WM266 cells assessed as inhibition of cell adhesion onto collagen 1 at 50 uM preincubated for 30 mins followed by cell seeding on collagen 1 by RTCA; type: functional, cell-based; in short: as §2
[19] = as §5; type: functional; in short: as §2

Drug uptake [8]	Stability (Serum [10])	Drug uptake [13]	Stability (Serum [14])	Activity [17]	Compound	inhibition (WM266 [1])	Activity (WM266 [2])	inhibition (HeLa)	inhibition (WM266 [3])	inhibition (WM266 [4])	pIC50 [5]	pIC50 [6]	Activity [7] [%]	inhibition at 50 µM [9] [%]	Activity [11] [%]	inhibition at 50 µM [12] [%]	inhibition (WM266 [15])	inhibition (WM266 [16])	inhibition (WM266 [18])	inhibition at 50 µM [19] [%]
					N=C(N)NCCC[C@@H]1NC(=O)CNC(=O)[C@H](CC(=O)O)NC(=O)[C@@H](Cc2ccccc2)NC(=O)[C@H](CCCCN)NC1=O	Active	Active	Active	Active	Active										
Active	Unstable				CSCC[C@H](NC(=O)CC[C@@H]1NC(=O)[C@H](CC(=O)O)NC(=O)CNC(=O)[C@H](CCCNC(=N)N)NC(=O)[C@H](CCCCN)NC1=O)C(=O)N[C@@H](CC(=O)O)C(=O)N[C@@H](CC(=O)O)C(=O)N1CCC[C@H]1C(=O)NCC(=O)N[C@@H](CCCNC(=N)N)C(=O)N[C@@H](CC(N)=O)C(=O)N1CCC[C@H]1C(=O)N[C@@H](Cc1cnc[nH]1)C(=O)N[C@@H](CCCCNC(N)=O)C(=O)NCC(=O)N1CCC[C@H]1C(=O)N[C@@H](C)C(=O)N[C@H](C(=O)O)[C@@H](C)O (HELM PEPTIDE1{M.D.D.P.G.R.N.P.H.[NC(=O)NCCCC[C@H](N[*:1])C(=O)[*:2]].G.P.A.T}|PEPTIDE2{R.G.D.E.K}$PEPTIDE1,PEPTIDE2,1:R1-4:R3|PEPTIDE2,PEPTIDE2,1:R1-5:R2$$$V2.0)		Active	inactive			4.28	4.59	20	40	31					
Active		Active	Stable	Active	CSCC[C@H](NC(=O)CC[C@@H]1NC(=O)[C@H](CC(=O)O)NC(=O)CNC(=O)[C@H](CCCNC(=N)N)NC(=O)[C@H](CCCCN)NC1=O)C(=O)N[C@@H](CC(=O)O)C(=O)N[C@@H](CC(=O)O)C(=O)N1CCC[C@H]1C(=O)NCC(=O)N[C@@H](CCCNC(=N)N)C(=O)N[C@@H](CC(N)=O)C(=O)N1CCC[C@H]1C(=O)N[C@@H](Cc1cnc[nH]1)C(=O)N[C@@H](CCCCNC(N)=O)C(=O)NCC(=O)N1CCC[C@H]1CN[C@@H](C)C(=O)N[C@H](C(=O)O)[C@@H](C)O (HELM PEPTIDE1{M.D.D.P.G.R.N.P.H.[NC(=O)NCCCC[C@H](N[*:1])C(=O)[*:2]].G.[C[C@H](NC[C@@H]1CCCN1[*:1])C(=O)N[C@H](C(=O)O)[C@@H](C)O]}|PEPTIDE2{R.G.D.E.K}$PEPTIDE1,PEPTIDE2,1:R1-4:R3|PEPTIDE2,PEPTIDE2,1:R1-5:R2$$$V2.0)		Active	inactive			4.68	5.28	33	40	54	33	Dose-dependent effect	Dose-dependent effect	inactive	55
